Data on 18 molecules can be found in ChEMBL document CHEMBL1142706, “Synthesis and evaluation of (pyridylmethylene)tetrahydronaphthalenes/-indanes and structurally modified derivatives: potent and selective inhibitors of aldosterone synthase” (J Med Chem, 2005).

Data set [1] concerns the target T1, Cytochrome P450 11B2, mitochondrial (Homo sapiens, UniProt P19099).
T1 sequence (P19099 whole entry): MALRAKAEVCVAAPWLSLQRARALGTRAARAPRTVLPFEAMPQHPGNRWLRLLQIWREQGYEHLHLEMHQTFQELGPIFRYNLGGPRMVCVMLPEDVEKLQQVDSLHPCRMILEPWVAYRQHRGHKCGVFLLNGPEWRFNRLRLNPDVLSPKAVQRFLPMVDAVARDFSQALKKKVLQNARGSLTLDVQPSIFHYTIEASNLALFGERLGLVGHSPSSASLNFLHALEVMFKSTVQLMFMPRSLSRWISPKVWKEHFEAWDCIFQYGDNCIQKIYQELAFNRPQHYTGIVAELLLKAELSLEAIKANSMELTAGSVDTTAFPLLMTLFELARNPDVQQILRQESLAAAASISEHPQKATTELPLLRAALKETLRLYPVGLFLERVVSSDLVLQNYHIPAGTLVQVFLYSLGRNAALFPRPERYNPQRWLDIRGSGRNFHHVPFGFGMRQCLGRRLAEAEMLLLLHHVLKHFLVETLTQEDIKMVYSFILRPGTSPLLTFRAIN
Description: In vitro inhibitory concentration against human CYP11B2 expressed in V79MZh hamster fibroblasts incubated with 100 nM of substrate deoxy-corticosterone in presence of the compound. A digest of the protocol: (§1)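 Intact V79 MZh hamster fibroblasts expressing human CYP11B1 or CYP11B2, incubated with [4-14C]-11-deoxycorticosterone (100 nM) and inhibitor at no fewer than three concentrations to give IC50. Stopped with ethyl acetate, shaken, centrifuged (10 000g, 2 min); steroids in organic phase analysed by HPTLC/phosphoimager. Mean of four determinations, standard deviation less than 5%.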

The species named for data set [2] is Homo sapiens. Description: In vitro IC50 ratio against human CYP11B1 to that of human CYP11B2. A digest of the protocol:
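IC50 ratio from V79 MZh hamster fibroblasts expressing human CYP11B1 or CYP11B2, each incubated with [4-14C]-11-deoxycorticosterone (100 nM) and inhibitor at no fewer than three concentrations; steroids extracted into ethyl acetate and quantified by HPTLC with phosphoimaging.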

The target of data set [3] is T2, Cytochrome P450 11B1, mitochondrial (Homo sapiens, UniProt P15538).
T2 sequence (P15538 whole entry): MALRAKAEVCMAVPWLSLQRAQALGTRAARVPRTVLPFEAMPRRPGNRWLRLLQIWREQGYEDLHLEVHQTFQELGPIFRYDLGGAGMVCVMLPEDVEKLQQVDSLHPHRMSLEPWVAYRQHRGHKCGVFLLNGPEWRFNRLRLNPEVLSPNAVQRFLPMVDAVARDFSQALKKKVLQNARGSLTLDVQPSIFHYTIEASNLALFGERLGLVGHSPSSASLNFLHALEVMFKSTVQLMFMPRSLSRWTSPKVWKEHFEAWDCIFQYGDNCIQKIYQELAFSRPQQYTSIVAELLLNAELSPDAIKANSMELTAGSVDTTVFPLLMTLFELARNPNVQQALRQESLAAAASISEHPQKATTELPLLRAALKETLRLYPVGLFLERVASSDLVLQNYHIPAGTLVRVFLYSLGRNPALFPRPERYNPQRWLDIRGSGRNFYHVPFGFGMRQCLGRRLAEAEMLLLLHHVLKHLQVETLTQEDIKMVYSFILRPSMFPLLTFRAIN
Description: (§2) In vitro inhibitory concentration against human CYP11B1 expressed in V79 MZh hamster fibroblasts incubated with 100 nM of substrate deoxy-corticosterone in presence of the compound.

The target of data set [4] is T3, CYP11B1 (Homo sapiens, UniProt P15538).
T3 sequence (P15538 whole entry): T2 sequence (P15538 whole entry)
Described as §2. As to conditions: human, V79 MZh hamster fibroblasts expressing human CYP11B1, probe deoxy-corticosterone.

For data set [5], the target named is T4, Aromatase (Homo sapiens, UniProt P11511).
T4 sequence (P11511 whole entry): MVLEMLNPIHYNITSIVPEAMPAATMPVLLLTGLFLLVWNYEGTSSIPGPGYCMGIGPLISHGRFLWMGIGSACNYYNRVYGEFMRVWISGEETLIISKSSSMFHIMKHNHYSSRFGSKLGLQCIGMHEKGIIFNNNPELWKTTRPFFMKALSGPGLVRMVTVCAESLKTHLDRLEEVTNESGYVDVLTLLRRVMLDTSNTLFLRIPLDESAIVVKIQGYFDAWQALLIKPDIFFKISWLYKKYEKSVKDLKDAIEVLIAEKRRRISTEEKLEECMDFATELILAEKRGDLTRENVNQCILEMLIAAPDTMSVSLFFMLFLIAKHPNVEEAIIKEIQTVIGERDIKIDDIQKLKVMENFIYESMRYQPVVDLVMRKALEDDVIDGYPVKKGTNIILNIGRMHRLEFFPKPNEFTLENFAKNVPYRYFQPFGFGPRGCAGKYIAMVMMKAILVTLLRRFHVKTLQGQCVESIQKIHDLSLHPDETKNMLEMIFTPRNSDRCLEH
Description: In vitro inhibitory concentration against human placental CYP19 incubated with 500 nM of substrate androstenedione in presence of the compound.

The target in data set [6] is T1, Cytochrome P450 11B2, mitochondrial. Description: In vitro inhibitory concentration against human CYP11B2 expressed in V79 MZh hamster fibroblasts incubated with 100 nM of substrate deoxy-corticosterone in presence of the compound. The method, boiled down: as §1
For data set [7] the target is unchanged. Description: In vitro inhibition of human CYP11B2 expressed in Schizosaccharomyces pombe incubated with 100 nM of substrate deoxy-corticosterone in presence of 500 nM of compound.
In data set [8] the target is T5, CYP17 (Homo sapiens, UniProt P05093).
T5 sequence (P05093 whole entry): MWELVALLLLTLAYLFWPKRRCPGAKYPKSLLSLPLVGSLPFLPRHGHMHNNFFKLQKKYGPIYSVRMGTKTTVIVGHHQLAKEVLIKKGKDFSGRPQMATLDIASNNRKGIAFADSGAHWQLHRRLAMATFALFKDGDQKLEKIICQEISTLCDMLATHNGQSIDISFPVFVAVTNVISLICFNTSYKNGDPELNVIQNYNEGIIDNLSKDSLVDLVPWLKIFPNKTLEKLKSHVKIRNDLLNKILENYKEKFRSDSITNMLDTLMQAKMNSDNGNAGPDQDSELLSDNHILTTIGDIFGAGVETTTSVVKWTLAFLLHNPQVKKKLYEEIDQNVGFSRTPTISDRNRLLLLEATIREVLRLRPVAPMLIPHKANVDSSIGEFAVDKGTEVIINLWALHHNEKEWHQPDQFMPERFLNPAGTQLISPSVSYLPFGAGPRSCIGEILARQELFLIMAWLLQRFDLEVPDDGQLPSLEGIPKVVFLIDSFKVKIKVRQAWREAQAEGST
Description: In vitro inhibition of human CYP17 expressed in Escherichia coli incubated with 2.5 uM of substrate progesterone in presence of 2.5 uM of compound. Conditions: probe progesterone.

The subject of data set [9] is CYP11B2 (Homo sapiens). Description: In vitro inhibitory concentration against human CYP11B2 expressed in V79 MZh hamster fibroblasts incubated with 100 nM of substrate deoxy-corticosterone in presence of the compound. As to conditions: V79 MZh hamster fibroblasts expressing human CYP11B2, probe deoxy-corticosterone.

As usually defined, the IC50 is the concentration that gives 50% inhibition. On to `Fc1ccc2c(c1)CC/C2=C/c1ccncc1`, for which the results for the IC50 in data set [1] and in data set [3] were 0.029 µM and 0.034 µM, respectively. Besides, the Selectivity ratio in data set [2] was determined as 7.6.

For `Fc1ccc2c(c1)CC/C2=C\c1cncnc1`, the IC50 in data set [1] was 0.027 µM; in [4], 3.18 µM. Further, in [2], the Selectivity ratio worked out at 118.

Take `Fc1ccc2c(c1)CC/C2=C\c1ccncc1`: the IC50 in data set [1] came to 0.015 µM; in data set [3], 1.1 µM. In addition, the Selectivity ratio in data set [2] came to 0.3.

As a reminder, the inhibition is the share of the control response that was lost under treatment. With `CC1C/C(=C/c2cccnc2)c2ccccc21` (stereo unspecified), the IC50 in [5] is 2.8 µM; in data set [6], 0.041 µM. Also, the inhibition at 0.5 µM in [7] was 15%.

In the case of `C(=C1/CCCc2ccccc21)/c1ccncc1`, the values for the IC50 in data set [1], in [3] and in [5] were 0.015 µM, 0.143 µM and 0.65 µM, respectively. Moreover, the Selectivity ratio in data set [2] turned out to be 2. The inhibition at 0.5 µM in data set [7] was 54%.

Consider `C/C(=C1/CCc2cc(F)ccc21)c1cccnc1`, for which the Selectivity ratio in data set [2] worked out at 1.7. The IC50 in data set [3] was 0.096 µM. Further, in [7], the inhibition at 0.5 µM came out at 67%.

Consider `Fc1ccc2c(c1)CC/C2=C\c1cccc2cnccc12`, for which the half-inhibitory concentration (IC50) in [1] is 0.057 µM; in [4], 0.058 µM. Further, the Selectivity ratio in data set [2] stood at 19.5.

With `Cc1ccc2c(c1)/C(=C\c1cccnc1)CC2`, the inhibition at 2.5 µM in data set [8] turned out to be 2%. In data set [5], the IC50 worked out at 4.6 µM. In data set [7], the inhibition at 0.5 µM was determined as 43%.

In the case of `C(=C1/CCc2ccccc21)/c1cccnc1`, in data set [2], the Selectivity ratio was 80.7. Moreover, the inhibition at 2.5 µM in data set [8] was determined as 14%. Also, the IC50 in data set [6] came out at 0.011 µM.

Turning to `Fc1ccc2c(c1)CC/C2=C/c1cccc2cnccc12`, the figures for the IC50 in data set [9] and in data set [1] were 0.026 µM and 0.065 µM, respectively. Further, the Selectivity ratio in [2] stood at 14.4.

For the molecule `Clc1ccc2c(c1)CC/C2=C\c1ccncc1`, the IC50 in [1] and in [3] was 1.52 µM throughout.

Regarding `C(=C1\CCc2ccccc21)/c1cccnc1`, the IC50 in [1] came to 0.092 µM; in data set [3], 0.087 µM; in data set [5] it was 3.55 µM. In addition, the Selectivity ratio in [2] came to 0.9. The inhibition at 2.5 µM in data set [8] was determined as 33%. For the same molecule, the inhibition at 0.5 µM in data set [7] stood at 83%.

Regarding `C(=C1\CCc2ccccc21)/c1ccncc1`, the IC50 was determined as 0.018 µM in data set [1] and 0.931 µM in [3]. Besides, the Selectivity ratio in [2] was 1.4.

In the case of `Brc1ccc2c(c1)CC/C2=C/c1ccncc1`, the values for the IC50 in [1], in [3] and in data set [5] were 0.056 µM, 0.484 µM and 3.4 µM, respectively. For the same molecule, in data set [2], the Selectivity ratio was 1.8. In addition, the inhibition at 0.5 µM in data set [7] is 40%.

Consider `Cc1cccc2c1CC/C2=C/c1cccnc1`, for which the inhibition at 2.5 µM in data set [8] amounted to 16%. Moreover, the half-maximal inhibitory concentration (IC50) in data set [5] was determined as 12.6 µM. In addition, the inhibition at 0.5 µM in data set [7] is 12%.

As for `Fc1cccc2c1CC/C2=C/c1cccnc1`, the inhibition at 2.5 µM in data set [8] is 53%. The IC50 in [5] turned out to be 0.18 µM. In data set [7], the inhibition at 0.5 µM is 40%.

In the case of `Brc1ccc2c(c1)CC/C2=C\c1ccncc1`, the IC50 was 0.024 µM in data set [1], 2.64 µM in data set [3] and greater than 36 µM in data set [5]. Moreover, the Selectivity ratio in [2] was found to be 0.4.

Take `COc1ccc2c(c1)/C(=C/c1cccnc1)CC2`: the inhibition at 2.5 µM in data set [8] worked out at 5%. In [5], the IC50 turned out to be 6.36 µM. Moreover, the inhibition at 0.5 µM in [7] amounted to 29%.
